Measured values reported in ChEMBL document CHEMBL3994676, “Encapsulation of Mitoxantrone within Cucurbit[8]uril Decreases Toxicity and Enhances Survival in a Mouse Model of Cancer” (ACS Med Chem Lett, 2017).
Calls of active or inactive are those of the source. The calls are words filed in the database; no cut-off is given here.

Key:
[1] = Drug uptake in mouse 4T1.2 cell at 5 uM encapsulated within cucurbit[8]uril after 4 hrs by laser scanning confocal microscopic method
[2] = Drug uptake in mouse 4T1.2 cell lysosomes at 5 uM encapsulated within cucurbit[8]uril after 20 mins by LysoTracker Green staining based laser scanning confocal microscopic method; format: ADME, Lysosome
4T1.2 [3] = test: Antitumor activity against mouse 4T1.2 cells implanted in Balb/c mouse assessed as tumor growth inhibition at 2 mg/kg, iv administered twice weekly for 2 weeks; format: functional, organism-based
Procedure, shortened: (§1)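 Female Balb/c mice given 1 × 105 4T1.2 cells into the fourth mammary fat pad. Dosing started once tumors were palpable on day 8. Dosed iv by tail vein twice weekly for 2 weeks, 2 mg/kg as mitoxantrone (complex adds 3 mg/kg Q[8]), in 0.9% saline vehicle. Primary tumors measured with digital calipers. Groups n = 10–11. One-way ANOVA against vehicle.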

[4] = Drug uptake in mouse 4T1.2 cell at 5 uM after 4 hrs by laser scanning confocal microscopic method
4T1.2 [5] = test: Antitumor activity against mouse 4T1.2 cells implanted in Balb/c mouse assessed as mouse survival rate at 2 mg/kg, iv administered twice weekly for 2 weeks measured up to 33 days (rvb = 30%); format: functional; details: 4T1.2, iv
Procedure, shortened: (§2)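 Female Balb/c mice given 1 × 10^5 4T1.2 cells into the fourth mammary fat pad. Treatment started on day 8 once tumours were palpable: 2 mg/kg mitoxantrone-equivalent (complex formulation also 3 mg/kg Q[8]) or 0.9% saline vehicle, by tail-vein iv, twice weekly for 2 weeks. Monitored to day 33. Culled at >20% weight loss, tumour >1500 mm3 or metastatic distress. Kaplan–Meier analysis with log-rank test.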

Mus musculus [6] = test: Toxicity in Balb/c mouse assessed as body weight loss at 2 mg/kg, iv administered twice weekly for 2 weeks relative to control; format: organism-based; details: in vivo, 336 h
Procedure, shortened: (§3)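 Non-tumor-bearing female Balb/c mice (9 weeks old), four per group, were dosed iv by tail vein on days 0, 3, 7 and 10. Dose was 2 mg/kg as mitoxantrone (complex adds 3 mg/kg Q[8]) in 0.9% saline vehicle. Body weight was recorded daily and expressed as mean change from baseline.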

4T1.2 [7] = test: Growth inhibition of mouse 4T1.2 cells up to 20000 nM after 48 hrs by MTT assay; format: functional, cell-based
4T1.2 [8] = test: Antitumor activity against mouse 4T1.2 cells implanted in Balb/c mouse assessed as tumor growth inhibition at 3 mg/kg, iv encapsulated within cucurbit[8]uril administered twice weekly for 2 weeks; format: functional, organism-based
Procedure, shortened: as §1

4T1.2 [9] = test: Antitumor activity against mouse 4T1.2 cells implanted in Balb/c mouse assessed as mouse survival time at 3 mg/kg, iv encapsulated within cucurbit[8]uril administered twice weekly for 2 weeks measured up to 33 days; format: functional
Procedure, shortened: as §2

4T1.2 [10] = test: Growth inhibition of mouse 4T1.2 cells up to 20000 nM encapsulated within cucurbit[8]uril after 48 hrs by MTT assay; format: functional, cell-based
Mus musculus [11] = test: Toxicity in Balb/c mouse assessed as body weight loss at 3 mg/kg, iv encapsulated within cucurbit[8]uril administered twice weekly for 2 weeks; format: organism-based; details: in vivo, 336 h
Procedure, shortened: as §3

Mus musculus [12] = test: Toxicity in Balb/c mouse implanted with mouse 4T1.2 cells assessed as body weight loss at 3 mg/kg, iv encapsulated within cucurbit[8]uril administered twice weekly for 2 weeks; format: organism-based; details: in vivo, 336 h
Procedure, shortened: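 Mice bore orthotopic 4T1.2 mammary fat pad tumors, with treatment begun on day 8. Dosing was iv twice weekly for 2 weeks at 2 mg/kg mitoxantrone plus 3 mg/kg Q[8], in saline vehicle. Body weight was monitored. Culling at >20% weight loss, tumor >1500 mm3, or metastatic distress.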

O=C1c2c(O)ccc(O)c2C(=O)c2c(NCCNCCO)ccc(NCCNCCO)c21 [MITOXANTRONE]
Drug uptake [1]: Active | Drug uptake [2]: Active | TGI (4T1.2 [3]): Active | Drug uptake [4]: Active | survival at 2 mg/kg (4T1.2 [5]): 60% | Activity (Mus musculus [6]): 15% | growth inhibition (GI) (4T1.2 [7]): Active | TGI (4T1.2 [8]): Active | Survival (4T1.2 [9]): 26 days | growth inhibition (GI) (4T1.2 [10]): Active | Activity (Mus musculus [11]): Non-Toxic | Activity (Mus musculus [12]): Non-Toxic
